These results are taken from ChEMBL document CHEMBL1141482, “Selective, high affinity A(2B) adenosine receptor antagonists: N-1 monosubstituted 8-(pyrazol-4-yl)xanthines” (Bioorg Med Chem Lett, 2008).

One test addresses T1, Adenosine receptor A2b (Homo sapiens, UniProt P29275).
T1 sequence (P29275 whole entry): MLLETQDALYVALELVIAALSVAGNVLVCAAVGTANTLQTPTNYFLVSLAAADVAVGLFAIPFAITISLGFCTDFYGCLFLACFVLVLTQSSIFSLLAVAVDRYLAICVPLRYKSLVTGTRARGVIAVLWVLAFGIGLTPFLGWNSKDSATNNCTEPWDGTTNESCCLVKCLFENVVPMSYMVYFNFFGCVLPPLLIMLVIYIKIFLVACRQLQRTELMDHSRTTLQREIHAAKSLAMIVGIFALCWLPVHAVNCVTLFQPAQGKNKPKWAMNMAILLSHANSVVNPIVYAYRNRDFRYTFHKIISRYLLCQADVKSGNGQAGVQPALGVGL
Kind of test: Displacement of [3H]-ZM241385 from human A2B receptor expressed in HEK293 cell membranes. In outline:
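Membranes from HEK cells expressing A2B; binding sites labeled with 3H-ZM241385 at 14 nM and displaced competitively.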
A general note: Displacement assays read how much labelled ligand stays bound in the presence of the test substance.

A further test has as its target T2, Adenosine receptor A1 (Homo sapiens, UniProt P30542).
T2 sequence (P30542 whole entry): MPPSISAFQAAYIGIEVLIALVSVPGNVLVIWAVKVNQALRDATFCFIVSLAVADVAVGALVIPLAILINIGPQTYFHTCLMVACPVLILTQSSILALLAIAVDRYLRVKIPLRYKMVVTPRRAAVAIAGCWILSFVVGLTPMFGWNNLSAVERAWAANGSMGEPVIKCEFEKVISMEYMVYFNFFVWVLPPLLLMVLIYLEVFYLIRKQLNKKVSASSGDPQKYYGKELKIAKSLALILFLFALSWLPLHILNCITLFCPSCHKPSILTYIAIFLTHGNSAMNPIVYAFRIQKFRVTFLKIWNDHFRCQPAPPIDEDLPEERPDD
Briefly: Displacement of [3H]-CPX from human A1 receptor expressed in CHO cell membranes. The method in brief: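 Competitive binding on membranes prepared from A1-expressing CHO cells, radioligand 3H-CPX at 0.5 nM.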

A further test addresses Adenosine receptor A2a (Homo sapiens, UniProt P29274). Kind of test: Displacement of [3H]ZM241385 from human A2A receptor expressed in HEK293 cell membranes. The method in brief:
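A2A affinity by competition with 3H-ZM241385 (2 nM) for binding sites in membranes from HEK-A2A cells.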

The next test concerns the target T3, Adenosine receptor A3 (Homo sapiens, UniProt P0DMS8).
T3 sequence (P0DMS8 whole entry): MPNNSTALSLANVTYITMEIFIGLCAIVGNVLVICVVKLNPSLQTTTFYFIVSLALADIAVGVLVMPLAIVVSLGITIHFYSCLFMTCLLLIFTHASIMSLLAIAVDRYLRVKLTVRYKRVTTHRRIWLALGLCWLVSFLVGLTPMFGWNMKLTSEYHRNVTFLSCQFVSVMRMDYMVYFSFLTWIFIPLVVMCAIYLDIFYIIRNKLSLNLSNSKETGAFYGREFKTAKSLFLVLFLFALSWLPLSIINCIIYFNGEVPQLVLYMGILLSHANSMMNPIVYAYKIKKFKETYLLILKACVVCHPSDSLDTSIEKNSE
Kind of test: Displacement of [125I]-AB-MECA from human A3 receptor expressed in CHO cells. It is filed as cell-based. In outline: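 A3 binding: competition for sites labeled by 125I-AB-MECA using CHO cells expressing the A3 receptor.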

The species named for test [1] is Homo sapiens. Briefly: Selectivity for human A2B receptor over human A1 receptor.
The species named for test [2] is Homo sapiens. Kind of test: Selectivity for human A2B receptor over human A2A receptor.
The species named for test [3] is Homo sapiens. Briefly: Selectivity for human A2B receptor over human A3 receptor.

Chain of Adenosine receptor A2a (P29274 whole entry): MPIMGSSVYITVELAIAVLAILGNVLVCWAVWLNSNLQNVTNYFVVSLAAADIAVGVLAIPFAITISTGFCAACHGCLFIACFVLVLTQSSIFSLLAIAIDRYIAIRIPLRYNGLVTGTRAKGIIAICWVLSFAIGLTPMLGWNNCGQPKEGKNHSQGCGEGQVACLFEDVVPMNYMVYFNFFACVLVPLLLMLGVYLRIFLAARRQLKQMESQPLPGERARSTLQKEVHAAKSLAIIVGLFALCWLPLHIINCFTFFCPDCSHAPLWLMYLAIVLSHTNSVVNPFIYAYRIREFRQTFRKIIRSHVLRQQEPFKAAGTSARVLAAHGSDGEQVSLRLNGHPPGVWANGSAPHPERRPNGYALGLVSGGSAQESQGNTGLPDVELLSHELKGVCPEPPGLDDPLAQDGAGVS

Take `CCCCn1c(=O)[nH]c2nc(-c3cnn(Cc4cccc(F)c4)c3)[nH]c2c1=O`: the Ki (as a rule, the equilibrium dissociation constant of an inhibitor or competing ligand from its target) at Adenosine receptor A2b is 0.018 µM; at Adenosine receptor A1 it was 4.2 µM; on Adenosine receptor A2a it was > 5 µM; at Adenosine receptor A3 it was 0.27 µM. Besides, the Ratio Ki was 230 in the test listed under Homo sapiens [1], > 280 in the test listed under Homo sapiens [2] and 15 in the test filed under Homo sapiens [3].

For `CCn1c(=O)[nH]c2nc(-c3cnn(Cc4cccc(C(F)(F)F)c4)c3)[nH]c2c1=O`, the Ki at Adenosine receptor A2b is 0.006 µM; on Adenosine receptor A1 it was > 6 µM; at Adenosine receptor A2a it was > 5 µM; at Adenosine receptor A3, > 9 µM. Also, the Ratio Ki in the test filed under Homo sapiens [1] was > 1000; in the test listed under Homo sapiens [2], > 830; in the test listed under Homo sapiens [3], > 1500.

On to `CCCn1c(=O)[nH]c2nc(-c3cnn(Cc4noc(-c5ccccc5)n4)c3)[nH]c2c1=O`, for which the Ki at Adenosine receptor A2b is 0.015 µM; at Adenosine receptor A1, 3.5 µM; at Adenosine receptor A2a, > 5 µM; at Adenosine receptor A3 it was > 9 µM. In addition, the Ratio Ki in the test listed under Homo sapiens [1] was 200; in the test filed under Homo sapiens [2], > 300; in the test listed under Homo sapiens [3] it was > 600.

Consider `CCCn1c(=O)[nH]c2nc(-c3cnn(Cc4noc(-c5ccc(C(F)(F)F)cc5)n4)c3)[nH]c2c1=O`, for which the Ki on Adenosine receptor A2b is 0.015 µM; on Adenosine receptor A1, 1.4 µM; at Adenosine receptor A2a, > 5 µM; at Adenosine receptor A3, > 9 µM. In addition, the values for the Ratio Ki in the test listed under Homo sapiens [1], in the test filed under Homo sapiens [2] and in the test filed under Homo sapiens [3] were 90, > 300 and > 600, respectively.

Turning to `O=c1[nH]c2nc(-c3cnn(Cc4noc(-c5ccc(Cl)cc5)n4)c3)[nH]c2c(=O)n1CC1CC1`, the Ki is 0.048 µM at Adenosine receptor A2b, > 6 µM on Adenosine receptor A1, > 5 µM on Adenosine receptor A2a and > 9 µM on Adenosine receptor A3. For the same compound, the Ratio Ki in the test listed under Homo sapiens [1] was > 120; in the test filed under Homo sapiens [2], > 100; in the test filed under Homo sapiens [3], > 190.

`CCCCn1c(=O)[nH]c2nc(-c3cnn(Cc4ccccc4)c3)[nH]c2c1=O`: the Ki is 0.034 µM at Adenosine receptor A2b, 5.1 µM at Adenosine receptor A1, 3.4 µM on Adenosine receptor A2a and 0.11 µM on Adenosine receptor A3. Further, the Ratio Ki in the test listed under Homo sapiens [1] was 150; in the test filed under Homo sapiens [2], 100; in the test filed under Homo sapiens [3] it was 3.

With `CC(C)Cn1c(=O)[nH]c2nc(-c3cnn(Cc4cccc(C(F)(F)F)c4)c3)[nH]c2c1=O`, the Ki at Adenosine receptor A2b was 0.028 µM; on Adenosine receptor A1 it was > 6 µM; on Adenosine receptor A2a, > 5 µM; at Adenosine receptor A3, > 9 µM. Further, the Ratio Ki is > 210 in the test listed under Homo sapiens [1], > 180 in the test filed under Homo sapiens [2] and > 320 in the test listed under Homo sapiens [3].

With `O=c1[nH]c2nc(-c3cnn(Cc4ccccc4)c3)[nH]c2c(=O)n1CC1CC1`, the Ki came out at 0.006 µM on Adenosine receptor A2b, 3.29 µM at Adenosine receptor A1, 2.76 µM at Adenosine receptor A2a and 0.18 µM at Adenosine receptor A3. For the same compound, the Ratio Ki amounted to 550 in the test filed under Homo sapiens [1], 460 in the test filed under Homo sapiens [2] and 30 in the test filed under Homo sapiens [3].

In the case of `CCCn1c(=O)[nH]c2nc(-c3cnn(Cc4ccccc4)c3)[nH]c2c1=O`, the Ki on Adenosine receptor A2b was 0.013 µM; at Adenosine receptor A1, 1.6 µM; at Adenosine receptor A2a it was > 5 µM; at Adenosine receptor A3, 0.12 µM. In addition, the Ratio Ki was 120 in the test listed under Homo sapiens [1], > 380 in the test filed under Homo sapiens [2] and 10 in the test filed under Homo sapiens [3].
